TAAR1 antagonist: human TAAR1 antagonism; CHO RD-HGA16 TAAR1, Fluo-8 calcium fluorescence, antagonist; inhibition, % at 3 µM; AID 624466; Q96RJ0; 360,000 tested, 1.5% active;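 active = inhibition above a per-plate cutoff, the mean inhibition of test compounds on that plate plus 3 SD, cut at about 49% in these data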;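 note: 0% = DMSO plus EC80 beta-PEA response and 100% = DMSO alone without agonist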
Target sequence (Q96RJ0 whole entry, looked up): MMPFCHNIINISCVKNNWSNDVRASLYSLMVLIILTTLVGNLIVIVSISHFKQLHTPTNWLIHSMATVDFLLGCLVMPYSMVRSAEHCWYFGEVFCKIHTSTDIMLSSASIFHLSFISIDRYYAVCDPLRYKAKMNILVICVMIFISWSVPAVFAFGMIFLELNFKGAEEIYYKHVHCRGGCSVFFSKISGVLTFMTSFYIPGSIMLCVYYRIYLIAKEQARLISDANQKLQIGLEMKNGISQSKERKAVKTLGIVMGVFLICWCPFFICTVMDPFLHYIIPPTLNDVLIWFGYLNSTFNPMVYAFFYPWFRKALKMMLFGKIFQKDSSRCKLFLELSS
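Material: RD-HGA16 CHO cells with stable hTAAR1 and Gα16; Dosing: single nominal final test compound concentration of 3 µM; Schedule: seeding 17-24 h prior, 75-min 37 °C, 30-min RT dye loading; Detection: kinetic Fluo-8 calcium fluorescence measurement; Measure: % inhibition from peak post-agonist over basal fluorescence ratio; Benchmarks: vehicle and agonist controls.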
OX1R antag-1: OX1R (human) antagonism | 330,000 tested, 1.8% active | OX1R-expressing cells, FRET antagonist read-out | AID 485270 | inhibition, % at 6.6 µM; in the data active = inhibition mostly above about 38%, no sharp cut-off; inactive = mostly below about 40%;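 note: 0% = agonist challenge alone and 100% = reference antagonist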
Target sequence (O43613 whole entry, looked up): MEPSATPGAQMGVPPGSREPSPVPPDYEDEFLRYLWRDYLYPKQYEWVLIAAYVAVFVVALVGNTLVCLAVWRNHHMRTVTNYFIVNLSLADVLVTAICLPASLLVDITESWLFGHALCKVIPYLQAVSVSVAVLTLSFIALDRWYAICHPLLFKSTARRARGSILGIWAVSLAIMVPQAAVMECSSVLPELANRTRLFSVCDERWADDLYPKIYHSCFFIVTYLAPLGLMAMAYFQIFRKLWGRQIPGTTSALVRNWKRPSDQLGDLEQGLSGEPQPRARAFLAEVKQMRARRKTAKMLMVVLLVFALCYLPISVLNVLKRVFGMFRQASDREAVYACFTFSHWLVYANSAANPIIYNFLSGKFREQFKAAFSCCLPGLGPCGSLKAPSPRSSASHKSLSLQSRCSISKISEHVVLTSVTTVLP
GPR7 antag: human neuropeptides B/W receptor 1 antagonism. inhibition, % at 4.4 µM. GPR7-expressing cells, fluorescence antagonist assay. 290,000 tested, 1.1% active. AID 1861. P48145; in the data active = inhibition above about 16%, passing the limit was not always enough;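 note: cells stimulated with the agonist NPW; 0% = agonist with vehicle and 100% = vehicle without agonist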
TAAR1 ag: agonists of human TAAR1 | 360,000 tested, 0.99% active | activation, % at 3 µM | Q96RJ0 | CHO RD-HGA16 TAAR1, Fluo-8 calcium fluorescence; vehicle wells 0%, saturating PEA agonist 100%;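 active = activation above the mean activation of all test compounds in the run plus 3 SD, cut at about 38% in these data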
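Signal – calcium-sensitive Fluo-8 signal, excitation 470-495, emission 515-575 nm · System – RD-HGA16 (CHO) cells co-expressing Gα16 and hTAAR1 · Incubation – 17-24 h seeding, 75 min 37 °C dye, 30 min RT · Compound dosing – 3 µM single concentration · Repeats – no replicates (n 1)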
CHO parental Ca: signal in parental CHO cells, OX1R antagonist counter-screen | parental CHO-K1, ATP-induced calcium, Fluo-8 fluorescence | inhibition, % at 5.6 µM | 330,000 tested, 0.63% active;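 active = inhibition above that plate's mean sample inhibition plus 3 SD, cut at about 26% in these data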;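 note: 0% = ATP-challenged DMSO wells and 100% = DMSO wells without ATP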
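material = parental CHO cells | also added = ATP as calcium-mobilizing challenge | dosing = single point at 5.6 µM | detection = intracellular calcium via Fluo-8 no-wash fluorescent dye | read-out = % inhibition | benchmarks = low control ATP plus DMSO, high control DMSO only | repeats = one well per compound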
OX1R antag-2: human HCRTR1 antagonism; CHO/OX1R cells, Fluo-8 calcium fluorescence, orexin A; 330,000 tested, 0.43% active; inhibition, % at 5 µM; O43613; AID 434989;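 active = inhibition above its plate's threshold, mean inhibition of all tested compounds on the plate plus 3 SD, cut at about 37% in these data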;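 note: 0% = orexin A challenge wells and 100% = SB-334867-A antagonist wells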
OX1R HTRF conf: confirmation of human orexin 1 receptor antagonists, HTRF format. AID 492964. OX1R-expressing cells, HTRF antagonist assay. inhibition, % at 6.6 µM. shares compounds with OX1R antag-1. 1,800 tested, 49% active; in the data active = inhibition above about 55%;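 note: CHO cells expressing OX1R stimulated with orexin A at about EC80; 0% = agonist challenge alone and 100% = reference antagonist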
CHO-K1 HTRF: signal in parental CHO-K1 cells, OX1R antagonist counter-screen | AID 493232 | inhibition, % at 6.6 µM | shares compounds with OX1R antag-1 | HTRF counterscreen | 1,800 tested, 48% active; in the data active = inhibition above about 17%;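 note: 0% = agonist challenge with vehicle and 100% = vehicle alone without agonist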
* = called active by the depositor; nt = not tested or not shown. Hits are enriched below; roughly 4.5% of the tested compounds scored in any of these assays.

SMILES | TAAR1 antagonist | OX1R antag-1 | GPR7 antag | TAAR1 ag | CHO parental Ca | OX1R antag-2 | OX1R HTRF conf | CHO-K1 HTRF
O=C1c2cccc3cccc(c23)C(=O)N1Cc1ccccn1 | 4 | nt | nt | 0 | nt | nt | nt | nt
C(=C\c1ccccc1)/CN1CCN(C(c2cccc3ccccc23)c2nnnn2-c2ccc3c(c2)OCCO3)CC1 (stereo not drawn) | -29 | nt | nt | 1 | nt | nt | nt | nt
CC(C)Oc1ccc(C(=O)Nc2cccc3cccnc23)cc1 | 25 | 79* | -9 | -2 | -20 | 19 | 7 | -7
O=C(O)Cc1cn(-c2ccccc2)nc1-c1ccccc1 | -10 | 16 | -19 | 0 | -17 | 2 | nt | nt
Cc1c(Nc2ccc3nonc3c2[N+](=O)[O-])c(=O)n(-c2ccccc2)n1C | 6 | 195* | -8 | 3 | -18 | -32 | 53 | 87*
Cc1cc(C)c(-n2c(C)cc(/C=C3/NC(=O)NC3=O)c2C)c(C)c1 | -26 | 29 | -12 | 33 | -24 | -23 | nt | nt
Cc1cc(SCC(=O)N2c3ccccc3NC(=O)CC2C)nc2ccccc12 (stereo not drawn) | -11 | nt | nt | 1 | nt | nt | nt | nt
CCn1c(SCC(=O)Nc2ccccc2)nc2c(c1=O)SCC2 | -33 | nt | nt | -1 | nt | nt | nt | nt
COc1ccc(NC(=O)C2=Cc3ccccc3OC2)cc1 | 6 | 24 | 1 | 4 | -17 | -17 | nt | nt
CC12CCC(=O)C=C1CCC1C2C(O)CC2(C)C1CCC2(O)C(=O)CO (stereo not drawn) | -14 | 18 | -15 | 2 | 0 | -17 | nt | nt
O=C(CCCN1C(=O)C2CCCCN2C1=O)N1CCN(c2ccc([N+](=O)[O-])cc2)CC1 (stereo not drawn) | 8 | 79* | -12 | 4 | -6 | -11 | 27 | 25*
Cn1ncc(Cl)c1C(=O)NCC1CCCO1 (stereo not drawn) | -15 | 22 | -8 | 6 | 2 | -5 | nt | nt
CC(=O)c1c(C)n([O-])c2cc(F)c(F)cc2[n+]1=O | -12 | 81* | -12 | 2 | -12 | -2 | 67* | 54*
CN(c1cccnc1)c1ccc(NC(=O)Cc2cn(Cc3ccccc3)c3ccccc23)cc1Br | 5 | nt | nt | 0 | nt | nt | nt | nt
O=C(CNC(=O)c1ccc(Br)cc1)NCC(=O)OCC(=O)c1ccc([N+](=O)[O-])cc1 | -13 | 87* | -2 | 1 | -12 | -20 | 35 | 50*
O=C(N[C@H](Cc1ccccc1)C(=O)O)[C@H]1O[C@@H](n2ccc(=O)[nH]c2=O)[C@H](O)[C@@H]1O | -23 | nt | nt | 4 | nt | nt | nt | nt
CC(=O)c1cccc(NC(=O)CCNS(=O)(=O)c2cccc3nonc23)c1 | 4 | 97* | -9 | -1 | -20 | -5 | 25 | 23*
CN1C(=O)C2(N=c3ccccc3=N2)c2ccccc21 | nt | 79* | -2 | nt | -10 | 3 | 86* | -3
Cc1nc(-c2ccc([N+](=O)[O-])cc2)sc1C(=O)O | -9 | 156* | -5 | 0 | -8 | -10 | 48 | 76*
O=C(Cn1cnc2cc([N+](=O)[O-])ccc2c1=O)NCc1ccccc1 | 6 | 95* | -9 | -1 | -11 | -15 | 55* | 62*
CCOCC(=O)N1CCN(c2ccc([N+](=O)[O-])cc2)CC1 | 32 | 83* | 10 | -2 | 12 | -21 | 33 | 29*
COCC(C)NC(=O)c1cccc([N+](=O)[O-])c1 (stereo not drawn) | 5 | 127* | -8 | 0 | -1 | 2 | 19 | 19*
CC(C)C[C@@H]1COc2cc(N3CC[C@H](O)C3)ccc2S(=O)(=O)N1 | -5 | nt | nt | 1 | nt | nt | nt | nt
COc1ccc(-c2cc3c(o2)CCCC3OCCN2CCOCC2)cc1 (stereo not drawn) | -5 | nt | nt | 4 | nt | nt | nt | nt
COc1ccccc1NC(=O)COC(=O)CN1C(=O)C(=O)c2ccccc21 | -2 | 34 | 9 | 1 | -7 | 21 | nt | nt
SMILES | TAAR1 antagonist | OX1R antag-1 | GPR7 antag | TAAR1 ag | CHO parental Ca | OX1R antag-2 | OX1R HTRF conf | CHO-K1 HTRF
C[C@@H]1CN(c2ccc(N3CCNC[C@@H]3C)cc2C#N)CCN1Cc1ccccc1 | -1 | nt | nt | 4 | nt | nt | nt | nt
CCOC(=O)C1Nc2ccccc2C2C(O)C(O)CC12 (stereo not drawn) | 5 | 83* | nt | 4 | -12 | -12 | 27 | 20*
CN(C)c1ccc(-c2nnc(-c3cccs3)o2)cc1 | 11 | 84* | 3 | 2 | -20 | 7 | 88* | 14
Cc1cnnc2ccc3c(no[n+]3[O-])c12 | 8 | 126* | -10 | 5 | -3 | -4 | 43 | 54*
Nc1nonc1-n1nnc(C(=O)N/N=C/c2ccccc2Cl)c1-c1ccccc1 | 3 | 29 | -13 | 8 | 4 | -20 | nt | nt
CC1CN(c2ccc([N+](=O)[O-])nc2)CC(C)O1 (stereo not drawn) | -16 | 82* | -14 | 0 | 15 | -5 | 36 | 47*
CC1(C)CC(=O)c2c(O)cc(OCC(=O)Nc3ccc(S(N)(=O)=O)cc3)cc2O1 | -1 | 4 | -4 | 3 | -8 | -8 | nt | nt
Cc1noc(C)c1-c1ccc(C(=O)NCc2cccc(Cl)c2)c2occc12 | 25 | nt | nt | 1 | nt | nt | nt | nt
OCCOCCNc1ncnc2c1cnn2-c1ccc(Cl)cc1 | -16 | 23 | 1 | 5 | 16 | 4 | nt | nt
O=C(N[C@@H]1c2ccccc2CC[C@@H]1OCc1ccccc1)c1ccc(-c2ccccc2)cc1 | -12 | 3 | nt | 7 | -23 | -18 | nt | nt
O=C1NCCN1c1ncc([N+](=O)[O-])s1 | -13 | 82* | nt | 1 | 6 | -2 | 63* | 88*
COc1ccccc1C(=O)NCC(=O)N=Nc1c(O)n(C(C)C)c2ccccc12 | 17 | 93* | -4 | 2 | -24 | 1 | 76* | 5
CC1CC(=O)NN=C1c1ccc(N)c([N+](=O)[O-])c1 (stereo not drawn) | -6 | 83* | -8 | 0 | -11 | 2 | 34 | 29*
Nc1nonc1-n1nnc(C(=O)N/N=C/c2ccncc2)c1CSc1ccc(Cl)cc1 | -17 | 17 | -5 | 7 | -18 | -7 | nt | nt
c1cncc(-c2nnc(-c3cccnc3)nn2)c1 | -5 | 88* | 1 | 5 | -6 | -2 | 39 | 28*
CC(C)S(=O)(=O)N[C@@H]1c2cc3c(cc2[C@H](c2ccccc2)[C@H]1C)OCO3 | 9 | nt | nt | 15 | nt | nt | nt | nt

Source: PubChem BioAssay (The Scripps Research Institute Molecular Screening Center)
